Measured values taken from article PMC6923438 (Saudi Journal of Biological Sciences, 2019).

Key:
[1] = system: 3T3-L1 preadipocyte; assay: 3T3-L1 preadipocyte differentiation; format: cell-based; details: Oil Red O, TG content; vs induced control
Method in brief: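 3T3-L1 cells seeded at 2×10^4 cells/mL in 6-well plates. Differentiation was induced in DMEM with insulin (10 µg/mL), IBMX (0.5 mM), dexamethasone (1 µM) and 10% FBS for 48 h, then DMEM with insulin and FBS, then basic medium changed every 48 h. Test compound (12.5, 25, 50 µg/mL) was present throughout. Lipid droplets stained with Oil Red O 10 days after induction.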

[2] = system: gut microbiota; assay: 16S rRNA gene sequencing of caecal content, STZ induced diabetic rats; format: in vivo; details: STZ + Gli (2.5 mg/kg)
[3] = system: STZ-induced T1DM; assay: Pancreatic islet mass and pancreas histopathology in STZ-induced T1DM; format: in vivo, mice
Method in brief: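 STZ-diabetic mice (40 mg/kg i.p. × 5 days; glucose >220 mg/dl) were gavaged daily for 2 weeks with test compound at 10 or 20 mg/kg, or glibenclamide 2.5 mg/kg. Pancreas was formalin-fixed, paraffin-embedded, cut at 5 µm and stained with H&E. Islet mass was calculated as pancreas weight × relative β-cell area on slides; ANOVA versus model group.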

[4] = system: STZ-induced T1DM; format: in vivo; details: glibenclamide group (2.5 mg/kg), STZ induced mice
Method in brief: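 Swiss albino mice (20 ± 5 g, either sex) were given STZ 40 mg/kg i.p. for 5 days; mice with fasting glucose >220 mg/dl were taken as diabetic (18/group). They were dosed orally once daily for 2 weeks. Tail-vein glucose (glucometer) and body weight were recorded at intervals; weight loss was taken as day 1 versus pre-sacrifice weight. Liver and kidneys were weighed at sacrifice for organ index.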

[5] = system: 3T3-L1 adipocyte; assay: Glucose consumption in 3T3-L1 adipocyte; format: cell-based

Structure (SMILES): COc1ccc(Cl)cc1C(=O)NCCc1ccc(S(=O)(=O)NC(=O)NC2CCCCC2)cc1 [Glibenclamide, glibenclamide]
- 3T3-L1 preadipocyte differentiation [1]: significant differentiation
- Actinobacteria, 16S rRNA gene sequencing of caecal content [2]: 0.35 ± 0.03
- Bacteroidates, 16S rRNA gene sequencing of caecal content [2]: 0.28 ± 0.05
- Bacteroidetes, 16S rRNA gene sequencing of caecal content [2]: 0.23 ± 0.09
- Bifldobacteriales, 16S rRNA gene sequencing of caecal content [2]: 0.5 ± 0.04
- Burkholderiaies, 16S rRNA gene sequencing of caecal content [2]: 0.34 ± 0.04
- Campylobacterioles, 16S rRNA gene sequencing of caecal content [2]: 0.61 ± 0.09
- Clostridiales, 16S rRNA gene sequencing of caecal content [2]: 0.29 ± 0.05
- Coriobacteriales, 16S rRNA gene sequencing of caecal content [2]: 0.32 ± 0.09
- Cyanobacteria, 16S rRNA gene sequencing of caecal content [2]: 0.3 ± 0.07
- Desulfovibrionales, 16S rRNA gene sequencing of caecal content [2]: 0.25 ± 0.06
- Enterobacteriales, 16S rRNA gene sequencing of caecal content [2]: 0.3 ± 0.06
- Eryslpelotrichales, 16S rRNA gene sequencing of caecal content [2]: 0.5 ± 0.07
- Firmicutes, 16S rRNA gene sequencing of caecal content [2]: 0.22 ± 0.07
- Lactibacllales, 16S rRNA gene sequencing of caecal content [2]: 0.25 ± 0.03
- Proteobacteria, 16S rRNA gene sequencing of caecal content [2]: 0.28 ± 0.04
- Selenomonadales, 16S rRNA gene sequencing of caecal content [2]: 0.16 ± 0.03
- Verrucomicrobia, 16S rRNA gene sequencing of caecal content [2]: 0.21 ± 0.07
- Verrucomicrobiales, 16S rRNA gene sequencing of caecal content [2]: 0.36 ± 0.08
- pancreas histopathology ([3]; STZ induced type I DM): almost similar histopathology effect
- β-cell mass ([3]; glibenclamide group (2.5 mg/kg), STZ induced mice): 1.5 ± 0.02
- renal index [4]: 1.41 ± 0.13
- Glucose consumption (in words) [5]: significantly increased
- Glucose consumption ([5]; 1 µg/mL): 12.62 ± 0.67 mmol/L
